Laboratory results published in ChEMBL document CHEMBL4261564, “Studies on enantioselectivity of chiral 4-acetylamino-6-alkyloxy-2-alkylthiopyrimidines acting as antagonists of the human A3 adenosine receptor” (Medchemcomm, 2018).
pIC50, pKi: −log10 of the molar value.

Legend:
Adenosine receptor A3 [1] = molecular target: T1, Adenosine receptor A3 (Homo sapiens, UniProt P0DMS8); test: Displacement of [3H]NECA from recombinant human adenosine A3 receptor expressed in CHO cell membranes measured after 180 mins
T1 sequence (P0DMS8 whole entry): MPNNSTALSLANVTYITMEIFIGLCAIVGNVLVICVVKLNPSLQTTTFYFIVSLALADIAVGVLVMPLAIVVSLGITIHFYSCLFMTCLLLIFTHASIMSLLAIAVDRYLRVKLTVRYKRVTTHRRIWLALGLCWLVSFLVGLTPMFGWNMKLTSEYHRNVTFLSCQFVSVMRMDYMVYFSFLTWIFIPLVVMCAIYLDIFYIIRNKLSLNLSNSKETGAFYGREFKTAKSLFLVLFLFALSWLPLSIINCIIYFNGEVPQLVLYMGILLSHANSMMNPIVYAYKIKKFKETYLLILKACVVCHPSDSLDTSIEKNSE

Adenosine receptor A3 [2] = molecular target: T1, Adenosine receptor A3; test: Antagonist activity at recombinant human adenosine A3 receptor expressed in CHO cells assessed as reduction in Cl-IB-MECA-induced inhibition of forskolin-stimulated [3H]cAMP accumulation preincubated for 10 mins followed by Cl-IB-MECA addition measured after 30 mins by liquid scintillation counting method; format: functional, cell-based
Procedure, shortened: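 A3 AR CHO cells are plated at about 30,000 per well and used 24 h later. They are preincubated 15 min at 37 °C in DMEM containing ADA 1 U/mL and Ro20-1724 20 µM. Compound is added 10 min before Cl-IB-MECA, with 1 µM forskolin present. The reaction is stopped with 0.4 N HCl and neutralised with KOH. cAMP is measured by competitive binding of [3H]cAMP (2 nM) to bovine adrenal binding protein for 150 min at 0 °C, then filtered and counted by scintillation.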

Adenosine receptor A1 = molecular target: T2, Adenosine receptor A1 (Homo sapiens, UniProt P30542); test: Displacement of [3H]DPCPX from human adenosine A1 receptor expressed in CHO cell membranes after 180 mins
T2 sequence (P30542 whole entry): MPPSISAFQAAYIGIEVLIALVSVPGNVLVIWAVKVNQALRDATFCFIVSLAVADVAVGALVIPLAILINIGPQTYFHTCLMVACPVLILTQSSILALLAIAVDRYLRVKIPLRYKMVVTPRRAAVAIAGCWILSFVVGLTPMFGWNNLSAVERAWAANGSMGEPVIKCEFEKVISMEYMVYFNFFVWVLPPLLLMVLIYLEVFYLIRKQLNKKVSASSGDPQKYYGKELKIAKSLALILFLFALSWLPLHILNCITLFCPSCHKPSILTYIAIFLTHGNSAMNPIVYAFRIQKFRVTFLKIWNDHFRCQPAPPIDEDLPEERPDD
Procedure, shortened: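 Membranes (30 µg protein) are incubated with 3 nM [3H]DPCPX at 25 °C in Tris-HCl 50 mM, MgCl2 2 mM, ADA 2 U/mL, pH 7.4. Six test concentrations are used, and nonspecific binding is set with 50 µM R-PIA. The Kd of 3 nM is used for Ki. Values are the mean of at least three experiments, each in duplicate.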

Adenosine receptor A2a = Adenosine receptor A2a (Homo sapiens, UniProt P29274); test: Displacement of [3H]NECA from recombinant human adenosine A2A receptor expressed in CHO cell membranes measured after 90 mins
Adenosine receptor A2b = molecular target: T3, Adenosine receptor A2b (Homo sapiens, UniProt P29275); test: Displacement of [3H]NECA from recombinant human adenosine A2B receptor expressed in CHO cell membranes measured after 180 mins
T3 sequence (P29275 whole entry): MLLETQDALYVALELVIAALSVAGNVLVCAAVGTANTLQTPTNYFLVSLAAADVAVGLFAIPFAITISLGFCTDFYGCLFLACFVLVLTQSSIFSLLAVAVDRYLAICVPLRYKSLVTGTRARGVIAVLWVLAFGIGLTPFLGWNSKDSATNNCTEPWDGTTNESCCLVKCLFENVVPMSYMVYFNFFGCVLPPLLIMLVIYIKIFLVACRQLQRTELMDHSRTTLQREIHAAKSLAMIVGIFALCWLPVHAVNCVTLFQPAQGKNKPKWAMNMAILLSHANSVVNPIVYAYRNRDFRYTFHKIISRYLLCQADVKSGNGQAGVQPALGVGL

Chain of Adenosine receptor A2a (P29274 whole entry): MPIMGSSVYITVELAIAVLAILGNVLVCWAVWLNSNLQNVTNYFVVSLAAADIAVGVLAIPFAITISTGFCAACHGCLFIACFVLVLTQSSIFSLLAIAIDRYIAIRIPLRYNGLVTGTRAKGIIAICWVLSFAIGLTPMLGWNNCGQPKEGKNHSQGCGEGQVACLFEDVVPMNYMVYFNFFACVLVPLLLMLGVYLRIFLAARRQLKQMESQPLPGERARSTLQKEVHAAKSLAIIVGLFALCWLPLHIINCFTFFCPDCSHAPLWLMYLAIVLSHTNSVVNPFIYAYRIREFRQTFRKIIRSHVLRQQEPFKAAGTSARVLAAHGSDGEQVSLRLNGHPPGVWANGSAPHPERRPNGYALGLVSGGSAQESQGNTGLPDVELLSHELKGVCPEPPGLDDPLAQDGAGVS

| Compound | pKi (Adenosine receptor A3 [1]) | pIC50 (Adenosine receptor A3 [2]) | pKi (Adenosine receptor A1) | pKi (Adenosine receptor A2a) | pKi (Adenosine receptor A2b) |
| --- | --- | --- | --- | --- | --- |
| CCCOc1cc(NC(C)=O)nc(S[C@H](C)c2ccccc2)n1 | 6.13 |  |  |  |  |
| CCCSc1nc(NC(C)=O)cc(O[C@@H](C)c2ccccc2)n1 | 9.30 | 8.10 |  |  |  |
| CC[C@@H](C)Oc1cc(NC(C)=O)nc(SCc2ccccc2)n1 | 5.86 |  |  |  |  |
| CC[C@H](C)Oc1cc(NC(C)=O)nc(SCc2ccccc2)n1 | 6.74 | 6.82 |  |  |  |
| CCCSc1nc(NC(C)=O)cc(O[C@H](C)c2ccccc2)n1 | 8.77 |  |  |  |  |
| CCCOc1cc(NC(C)=O)nc(S[C@@H](C)c2ccccc2)n1 | 6.36 | 6.37 |  |  |  |
| CCCSc1nc(NC(C)=O)cc(OC(C)c2ccccc2)n1 (racemic) | 9.22 |  | < 6.00 | < 6.00 | < 6.00 |
| CCC(C)Oc1cc(NC(C)=O)nc(SCc2ccccc2)n1 (racemic) | 6.71 |  | < 6.00 | < 6.00 | < 6.00 |
| CCCOc1cc(NC(C)=O)nc(SC(C)c2ccccc2)n1 (racemic) | 6.24 |  | < 6.00 | < 6.00 | < 6.00 |
